Hck Nef HTS: inhibitors of Nef-activated human Hck kinase, primary screen, biochemical, Z-Lyte FRET, 384-well, Hck-YEEI; Tyrosine-protein kinase HCK (Homo sapiens), P08631; Recombinant Hck-YEEI plus Nef, Z-Lyte FRET kinase assay; inhibition, % at 20 µM; 0.68% of 220,000 active;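 active = Hck-Nef kinase inhibition above about 50%, limit read from the data; inactive = inhibition below that limit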;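 note: 0% = DMSO with Hck plus Nef and 100% = Hck alone without Nef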
Target sequence (P08631 whole entry, looked up): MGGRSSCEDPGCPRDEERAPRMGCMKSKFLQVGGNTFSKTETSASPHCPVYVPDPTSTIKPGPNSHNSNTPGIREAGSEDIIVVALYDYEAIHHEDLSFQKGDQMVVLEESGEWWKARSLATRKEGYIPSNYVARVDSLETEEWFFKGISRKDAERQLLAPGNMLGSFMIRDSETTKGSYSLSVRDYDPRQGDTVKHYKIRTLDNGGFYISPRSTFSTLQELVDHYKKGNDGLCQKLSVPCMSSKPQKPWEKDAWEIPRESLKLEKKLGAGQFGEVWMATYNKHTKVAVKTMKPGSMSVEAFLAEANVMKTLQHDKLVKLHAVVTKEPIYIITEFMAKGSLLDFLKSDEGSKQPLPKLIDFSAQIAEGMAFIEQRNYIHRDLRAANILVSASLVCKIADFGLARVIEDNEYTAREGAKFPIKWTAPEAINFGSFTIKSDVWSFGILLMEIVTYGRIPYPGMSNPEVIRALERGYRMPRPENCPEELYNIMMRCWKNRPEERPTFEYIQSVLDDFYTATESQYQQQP
Runt-SMMHC FRET: inhibitors of RUNX1 Runt–CBFb-SMMHC binding, primary screen, biochemical, FRET, Cerulean-Runt, Venus-CBFb-SMMHC, uHTS | Cerulean-Runt/Venus-CBFb-SMMHC FRET ratio 530/480, 1 h | inhibition, % at 20 µM | 0.74% of 220,000 active | AID 1434, 2008;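 active = mean inhibition across duplicate retests at 20 µM reaching about 50%, limit read from the data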;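 note: 0% = DMSO wells and 100% = wells with excess untagged CBFb-SMMHC; inhibitors lower the FRET ratio by blocking Runt binding to CBFb-SMMHC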
RanGTP-Imp inh: inhibitors of RanGTP-importin-beta interaction, primary screen, biochemical, FRET, CFP-Ran, YFP-importin-beta, homogeneous. Ran GTPase (GTP-bound) - importin-beta complex. cell-free CFP-Ran/YFP-importin-beta FRET ratio. inhibition, % (no concentration beside the values). 1.1% of 300,000 active. AID 2216, 2009;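 active = more than half of the replicate wells show a fall in the fluorescence ratio signal beyond about 16%, limit read from the data, passing the limit was not always enough; inconclusive = exactly half of the replicate wells pass the set limit; inactive = fewer than half of replicates pass the limit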;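 note: 0% = DMSO wells and 100% = Ran loaded with GDP instead of GTP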
Runt-CBFb FRET: inhibitors of RUNX1 Runt–CBFb binding, primary screen, biochemical, FRET, Cerulean-Runt, Venus-CBFb, uHTS; inhibition, % at 20 µM; Runt-related transcription factor 1 (Homo sapiens) + Core-binding factor subunit beta …; Cerulean-Runt/Venus-CBFb FRET ratio 530/480, 1 h; 0.46% of 220,000 active;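 active = inhibition over about 50% at 20 µM in the single-dose screen, limit read from the data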;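 note: 0% = DMSO wells and 100% = excess unlabeled CBFb competitor control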
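Reagent – Venus-CBFb binding partner, 100 nM · Assay system – Cerulean-tagged RUNX1 Runt domain (FRET donor) fusion protein · Input – 100 nM per protein · Incubation – two 1 h room-temperature incubations shielded from light · Measured by – FRET fluorescence · Medium – Tris buffer pH 7.5 with salts and BSA · Benchmarks – unlabeled CBFb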
Active calls of the source: *; ? = inconclusive; / = not tested or not shown; + = active, no number. Sampled rows, rich in hits. Any-hit rate of the full collection: about 1.8%.

SMILES	Hck Nef HTS	Runt-SMMHC FRET	RanGTP-Imp inh	Runt-CBFb FRET
CN(CC(=O)Nc1cccc(F)c1)C(=O)CSc1ccccc1F	/	/	1.9	/
COc1ccc(-c2cc(=O)c3c(OC)c(OC)c(OC)c(OC)c3o2)cc1OC	-2.1	-3.3	0.2	-0.6
CC(C)(O)C1Cc2cc(/C=C/C(=O)O)c(O)cc2O1 (configuration not stated)	16.4	63.1*	-2.6	32.0
CNC(=O)c1cc2c(=O)n3cccc(C)c3nc2n(C(C)C)c1=N	172.4*	59.8*	183.5*	18.9
CCn1nc(NC(=O)c2ccccn2)c2cc3cc(C)ccc3nc21	22.6	82.2*	89.2*	47.9
CSc1nsc(N/N=C/c2ccc3c(c2)OCO3)c1C#N	-4.9	15.7	19.9*	14.2
Cc1cc(C)c2nc3nc(C)c(C)cc3c(N)c2c1	7.2	91.9*	13.6	19.1
C=CCn1c(=N)c(C(=O)OCC)cc2c(=O)n3cc(C)ccc3nc21	/	38.3	/	11.7
COC(=O)c1c(NC(=O)C2CCCCC2)sc2c1CCN(C(C)C)C2	/	/	56.7*	/
C(=N\NC1=NCCN1)/c1ccncc1	/	/	-6.7	/
O=c1c(/C=C(\O)c2ccccc2)nc2ccccc2n1-c1ccccc1	-2.1	-66.0	71.6*	-101.2
Cc1ccc(NC(=O)CCC(=O)c2cccs2)c(Br)c1	/	/	6.2	/
O=c1[nH]c2ccccc2nc1-c1cccs1	13.5	168.8*	8.9	91.4*
Cc1ccc2cc(C#N)c(NCCNC(=S)NCCCN(C)C)nc2c1C	19.3	45.4	6.3	25.0
C/C(=N\Nc1ccc([N+](=O)[O-])cc1)c1ccc(-n2nncc2C)cc1	-0.1	-25.6	1.9	-14.7
O=c1cc(N2CCc3ccccc3C2)[nH]c(=O)n1-c1ccc(Br)cc1	-0.2	4.4	123.9*	2.1
COc1cc2c(cc1OC)CN(CC(=O)Nc1cccc(C)c1)CC2	2.0	20.8	31.6*	7.2
COc1ccc2nc3ccccc3nc2c1	8.3	85.8*	38.1*	0.8
Cc1cc(C)c2c(=O)n(CC(=O)Nc3ccc(Br)c(C)c3)sc2n1	-139.7	55.8	-2.6	13.0
O=c1cc(N2CCc3ccccc3C2)[nH]c(=O)n1-c1ccc(Cl)cc1	-20.2	-0.2	117.1*	4.0
COc1cccc(N2CCN(C(=O)c3cccn4c(=O)c5c(C)c(C)sc5nc34)CC2)c1	-10.9	-23.6	-1.1	/
NC(=O)c1ccccc1NC(=O)Nc1ccc(F)c(Cl)c1	18.7	-5.1	?	1.4
CN(CC(=O)O)S(=O)(=O)c1cccs1	-2.3	-4.7	-1.1	0.3
CCC1OC23CCCCC2C(C#N)(C(=N)O3)C1(C#N)C#N (configuration not stated)	-0.5	52.5	27.1*	24.2
Cc1ccc(/C=N/NC(=O)c2nnn(-c3nonc3N)c2-c2cccs2)cc1	/	/	189.5*	/
SMILES	Hck Nef HTS	Runt-SMMHC FRET	RanGTP-Imp inh	Runt-CBFb FRET
COc1ccccc1-c1cc(C(=O)NCCCN2CCOCC2)no1	/	/	2.0	/
O=C1/C(=C/c2ccc(O)c(O)c2)Oc2cc(O)ccc21	-18.2	54.6*	/	-81.2
CC(C(=O)N(C)C1CCCCC1)N1CCC(C(N)=O)CC1 (configuration not stated)	/	/	4.4	/
COc1ccc(Cn2ccnc2SCC(=O)NC2CCCC2)cc1	/	/	-2.5	/
CCCCN(CC)CCCNC(=O)c1cn(C)c2ccc(S(=O)(=O)N(C)C3CCCCC3)cc2c1=O	/	/	1.3	/
O=C(CCn1c(=O)oc2ccc(Cl)cc21)N1CCN(Cc2ccccc2)CC1	/	/	3.3	/
Clc1ccc(N2N=C(c3cccs3)CC2c2ccco2)cc1 (configuration not stated)	22.3	90.8*	9.7	/
Cc1ccc(-c2c(C(=O)Nc3ccccc3C)c(C)[nH]c(=S)c2C#N)o1	55.7*	-101.1	2.3	-20.0
Cc1ccccc1-n1cnc2c(sc3nc(N4CCOCC4)c4c(c32)CCCC4)c1=O	-1.9	-4.0	0.3	3.3
Cc1c(C(=O)O)cccc1-n1c(C)cc(C=O)c1C	7.1	92.5*	6.7	13.5
Cc1ccc(NC(NC(=O)OCCn2c([N+](=O)[O-])cnc2C)C(Cl)(Cl)Cl)cc1 (configuration not stated)	0.7	-0.7	17.8*	0.5
CCN(CC)c1ccc2cc(-c3nc4ccccc4[nH]3)c(=O)oc2c1	-8.7	78.7*	129.1*	19.3
N#Cc1ccccc1NC(=O)COC(=O)c1ccc(F)cc1F	/	/	-1.9	/
CN(Cc1nc(-c2ccccc2)no1)C1CCOCC1	15.7	2.4	2.3	0.4
C=CCNC(=O)C(C#N)c1nc2ccccc2nc1N1CCCCCC1 (configuration not stated)	1.9	65.0*	73.7*	35.0
CCN(CC(=O)NCc1ccncc1)S(=O)(=O)c1ccc(OC)cc1	/	/	-6.4	/
COC1CCCN(Cc2c(C(=O)N3CCN(C4CCCCC4)CC3)nc3ccccn23)C1 (configuration not stated)	/	/	103.8*	/
CC(C)N1CCc2c(sc(NC(=O)Cc3ccccc3)c2C(N)=O)C1	/	/	139.8*	/
O=C(Nc1ccccc1C(=O)Nc1nnc(C(F)(F)F)s1)c1ccccc1Cl	17.7	0.4	5.7	-0.6
COCc1ccc(CN2CCCC(CO)(Cc3cccc(OC)c3)C2)o1 (configuration not stated)	-3.5	3.1	-2.6	-0.2
c1ccn2c(c1)nc1c2nc2ccccn21	66.0*	71.5*	-3.7	20.0
CCn1ncc(Br)c1C(=O)Nc1sc2c(c1C(N)=O)CCC2	1.5	-3.4	46.8*	3.5

Screening data (PubChem)
